Values belong to the compound of their own block, whether it stands above or below them. Calls of active or inactive are those of the source. The rule behind the calls is not given here.
Columns and labels:
Rattus norvegicus [1] = experiment: Tested for in vivo inhibition of galactitol accumulation in the lens of galactose-fed rats at the dose of 102.8 (mg/kg/day); NS=Not significant; assay type: functional, organism-based; details: Lens of camera-type eye
Rattus norvegicus [2] = experiment: Tested for in vivo inhibition of galactitol accumulation in the sciatic nerve of galactose-fed rats at the dose of 102.8 (mg/kg/day); NS=Not significant; assay type: functional, organism-based
In short: (§1)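 Rats were given a 20% galactose diet for 4 days, with the test compound administered in the diet. Sciatic nerve galactitol accumulation was measured, and activity is given as % inhibition at the stated daily dose (mg/kg/day). Values are mean ± SEM, n = 6 animals; p < 0.01 unless indicated. NS means no significant inhibition of polyol accumulation.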

[3] = target: Aldo-keto reductase family 1 member B1 (Bos taurus) (UniProt P16116); experiment: Inhibition of aldose reductase activity in partially purified bovine lens preparation at 4*10 e-8 M
[4] = target: Aldo-keto reductase family 1 member B1 (Bos taurus) (UniProt P16116); experiment: Inhibition of aldose reductase activity in partially purified bovine lens preparation at 10e-5 M
In short: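 Partially purified bovine lens aldose reductase. Reduction of DL-glyceraldehyde substrate followed spectrophotometrically. Activity expressed as average inhibition at the tested concentrations, 1×10^-5, 1×10^-6, 1×10^-7 and 4×10^-6 M as printed; IC50 in M where given.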

Rattus norvegicus [5] = experiment: Tested for in vivo inhibition of galactitol accumulation in the sciatic nerve of galactose-fed rats at the dose of 24.5 (mg/kg/day); assay type: functional; in short: as §1
Rattus norvegicus [6] = experiment: Tested for in vivo inhibition of galactitol accumulation in the lens of galactose-fed rats at the dose of 24.5 (mg/kg/day); NS=Not significant; assay type: functional, organism-based; details: Lens of camera-type eye
Rattus norvegicus [7] = experiment: Tested for in vivo inhibition of galactitol accumulation in the lens of galactose-fed rats at the dose of 24 (mg/kg/day); NS=Not significant; assay type: functional, organism-based; details: Lens of camera-type eye
Rattus norvegicus [8] = experiment: Tested for in vivo inhibition of galactitol accumulation in the sciatic nerve of galactose-fed rats at the dose of 24; NS=Not significant; assay type: functional, organism-based; in short: as §1
Rattus norvegicus [9] = experiment: Tested for in vivo inhibition of galactitol accumulation in the lens of galactose-fed rats at the dose of 91.6 (mg/kg/day); NS=Not significant; assay type: functional, organism-based; details: Lens of camera-type eye
In short: (§2)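 Galactosemic rats were fed 20% galactose for 4 days, with the compound mixed into the diet. […] galactitol accumulation was measured, and activity is given as % inhibition at the stated daily dose (mg/kg/day). Values are mean ± SEM of six animals; p < 0.01 unless indicated. NS means no significant inhibition of polyol accumulation.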

Rattus norvegicus [10] = experiment: Tested for in vivo inhibition of galactitol accumulation in the sciatic nerve of galactose-fed rats at the dose of 91.6 (mg/kg/day); NS=Not significant; assay type: functional, organism-based
In short: (§3)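 Rats fed a 20% galactose diet for 4 days, with test compound given in the diet at the stated daily dose (mg/kg/day). Read-out is inhibition of galactitol (polyol) accumulation in sciatic nerve. Values are % inhibition, mean ± SEM of six animals; p < 0.01 unless marked (some p < 0.05). NS = no significant inhibition of polyol accumulation. Tolrestat was the reference standard.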

Rattus norvegicus [11] = experiment: Tested for in vivo inhibition of galactitol accumulation in the sciatic nerve of galactose-fed rats at the dose of 9.9 (mg/kg/day); NS=Not significant; assay type: functional, organism-based; in short: as §3
Rattus norvegicus [12] = experiment: Tested for in vivo inhibition of galactitol accumulation in the lens of galactose-fed rats at the dose of 5.3 (mg/kg/day); NS=Not significant; assay type: functional, organism-based; details: Lens of camera-type eye
Rattus norvegicus [13] = experiment: Tested for in vivo inhibition of galactitol accumulation in the sciatic nerve of galactose-fed rats at the dose of 5.3 (mg/kg/day); NS=Not significant; assay type: functional, organism-based; in short: as §3
Rattus norvegicus [14] = experiment: Tested for in vivo inhibition of galactitol accumulation in the lens of galactose-fed rats at the dose of 48 (mg/kg/day); NS=Not significant; assay type: functional, organism-based; details: Lens of camera-type eye
Rattus norvegicus [15] = experiment: Tested for in vivo inhibition of galactitol accumulation in the sciatic nerve of galactose-fed rats at the dose of 48 (mg/kg/day); assay type: functional; in short: as §3
Rattus norvegicus [16] = experiment: Tested for in vivo inhibition of galactitol accumulation in the sciatic nerve of galactose-fed rats at the dose of 24.8 (mg/kg/day); NS=Not significant; assay type: functional, organism-based; in short: as §1
Rattus norvegicus [17] = experiment: Tested for in vivo inhibition of galactitol accumulation in the lens of galactose-fed rats at the dose of 24.8 (mg/kg/day); NS=Not significant; assay type: functional, organism-based; details: Lens of camera-type eye
Rattus norvegicus [18] = experiment: Tested for in vivo inhibition of galactitol accumulation in the lens of galactose-fed rats at the dose of 24.1 (mg/kg/day); NS=Not significant; assay type: functional, organism-based; details: Lens of camera-type eye
Rattus norvegicus [19] = experiment: Tested for in vivo inhibition of galactitol accumulation in the sciatic nerve of galactose-fed rats at the dose of 24.1 (mg/kg/day); NS=Not significant; assay type: functional, organism-based; in short: as §1
Rattus norvegicus [20] = experiment: Tested for in vivo inhibition of galactitol accumulation in the lens of galactose-fed rats at the dose of 85 (mg/kg/day); assay type: functional, Lens of camera-type eye; in short: as §2
Rattus norvegicus [21] = experiment: Tested for in vivo inhibition of galactitol accumulation in the sciatic nerve of galactose-fed rats at the dose of 85 (mg/kg/day); assay type: functional; in short: as §3
Rattus norvegicus [22] = experiment: Tested for in vivo inhibition of galactitol accumulation in the lens of galactose-fed rats at the dose of 26.8 (mg/kg/day); NS=Not significant; assay type: functional, organism-based; details: Lens of camera-type eye
Rattus norvegicus [23] = experiment: Tested for in vivo inhibition of galactitol accumulation in the sciatic nerve of galactose-fed rats at the dose of 26.8 (mg/kg/day); assay type: functional; in short: as §1
Rattus norvegicus [24] = experiment: Tested for in vivo inhibition of galactitol accumulation in the sciatic nerve of galactose-fed rats.4.9 (mg/kg/day); NS=Not significant; assay type: functional, organism-based; in short: as §3
[25] = target: Aldo-keto reductase family 1 member B1 (Bos taurus) (UniProt P16116); experiment: Compound was tested in vitro for inhibition of aldose reductase activity in partially purified bovine lens preparation at 10 e-8 M
Rattus norvegicus [26] = experiment: Tested for in vivo inhibition of galactitol accumulation in the lens of galactose-fed rats at the dose of 4.9 (mg/kg/day); NS=Not significant; assay type: functional, organism-based; details: Lens of camera-type eye
Rattus norvegicus [27] = experiment: Tested for in vivo inhibition of galactitol accumulation in the sciatic nerve of galactose-fed rats at the dose of 46.1 (mg/kg/day); NS=Not significant; assay type: functional, organism-based; in short: as §1
Rattus norvegicus [28] = experiment: Tested for in vivo inhibition of galactitol accumulation in the lens of galactose-fed rats at the dose of 46.1 (mg/kg/day); NS=Not significant; assay type: functional, organism-based; details: Lens of camera-type eye
Rattus norvegicus [29] = experiment: Tested for in vivo inhibition of galactitol accumulation in the lens of galactose-fed rats at the dose of 54.8 (mg/kg/day); NS=Not significant; assay type: functional, organism-based; details: Lens of camera-type eye
Rattus norvegicus [30] = experiment: Tested for in vivo inhibition of galactitol accumulation in the sciatic nerve of galactose-fed rats at the dose of 54.8 (mg/kg/day); assay type: functional; in short: as §3

SMILES: CCOC(=O)NC(=O)CC1C(=O)N(C)C(=O)c2ccc(Cl)cc21 (stereo not given)
inhibition [4]: inactive
Inhibition (Rattus norvegicus [5]): 21%
inhibition (Rattus norvegicus [6]): inactive

SMILES: CN1C(=O)c2ccc(Cl)cc2C(CC(N)=O)C1=O (stereo not given)
inhibition [4]: inactive
inhibition (Rattus norvegicus [12]): inactive
inhibition (Rattus norvegicus [13]): inactive

SMILES: COC(=O)NC(=O)CC1C(=O)N(C)C(=O)c2ccccc21 (stereo not given)
Inhibition (Rattus norvegicus [20]): 37%
Inhibition (Rattus norvegicus [21]): 59%
inhibition [4]: 61%
inhibition (Rattus norvegicus [22]): inactive
Inhibition (Rattus norvegicus [23]): 21%

SMILES: CN1C(=O)c2ccc(Cl)cc2C(CC(=O)O)C1=O (stereo not given)
inhibition (Rattus norvegicus [24]): inactive
inhibition [25]: 35%
inhibition (Rattus norvegicus [26]): inactive

SMILES: COC(=O)N(C(=O)OC)N1C(=O)CC2(C(=O)N(Cc3ccc(Br)cc3F)C(=O)c3ccccc32)C1=O (stereo not given)
inhibition (Rattus norvegicus [29]): inactive
inhibition [4]: inactive
Inhibition (Rattus norvegicus [30]): 50%

The next lines start with results.

inhibition [3]: 50%
SMILES: O=C(O)CC1C(=O)N(Cc2ccc(Br)cc2F)C(=O)c2ccccc21 (stereo not given)
inhibition (Rattus norvegicus [1]): inactive
inhibition (Rattus norvegicus [2]): inactive

inhibition [3]: 65%
SMILES: O=C(O)CC1C(=O)N(Cc2nc3cc(C(F)(F)F)ccc3s2)C(=O)c2ccccc21 (stereo not given)
inhibition (Rattus norvegicus [7]): inactive
inhibition (Rattus norvegicus [8]): inactive

inhibition [4]: inactive
SMILES: CCCN1C(=O)c2ccccc2C(CC(=O)NC(=O)OC)C1=O (stereo not given)
inhibition (Rattus norvegicus [9]): inactive
inhibition (Rattus norvegicus [10]): inactive

inhibition [4]: inactive
SMILES: CON1C(=O)CC2(C(=O)N(Cc3ccc(Br)cc3F)C(=O)c3ccccc32)C1=O (stereo not given)
inhibition (Rattus norvegicus [11]): inactive

inhibition [4]: 84%
SMILES: COC(=O)NC(=O)CC1C(=O)N(Cc2ccc(Br)cc2F)C(=O)c2ccccc21 (stereo not given)
inhibition (Rattus norvegicus [14]): inactive
Inhibition (Rattus norvegicus [15]): 96%

inhibition [4]: inactive
SMILES: CCNC(=O)CC1C(=O)N(Cc2ccc(Br)cc2F)C(=O)c2ccccc21 (stereo not given)
inhibition (Rattus norvegicus [16]): inactive
inhibition (Rattus norvegicus [17]): inactive

inhibition [4]: 45%
SMILES: CONC(=O)CC1C(=O)N(Cc2ccc(Br)cc2F)C(=O)c2ccccc21 (stereo not given)
inhibition (Rattus norvegicus [18]): inactive
inhibition (Rattus norvegicus [19]): inactive

inhibition [3]: 61%
SMILES: COc1ccc2c(c1)C(=O)N(Cc1ccc(Br)cc1F)C(=O)C2CC(=O)O (stereo not given)
inhibition (Rattus norvegicus [27]): inactive
inhibition (Rattus norvegicus [28]): inactive
